Measurements as given in article PMC11555253 (Scientific Reports, 2024).

Experiments:
[1] = system: α-glucosidase; test: Enzyme kinetic study; assay type: biochemical, Saccharomyces cerevisiae; conditions: Km increased, Vmax constant with rising inhibitor concentration
Summary of the method: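 Yeast α-glucosidase (1 U/mL) was preincubated 15 min at 30 °C with test compound at 0, 12.5, 25 and 50 µM or 0, 15, 30 and 60 µM. p-Nitrophenyl α-D-glucopyranoside was then added at graded concentrations, and absorbance change at 405 nm was followed for 20 min. Double-reciprocal plots were made, and KI was taken from a replot of apparent Km versus inhibitor concentration.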

[2] = system: α-glucosidase; test: Fluorescence quenching measurements and thermodynamic analysis of binding; design: species or system Saccharomyces cerevisiae
Summary of the method: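 α-Glucosidase (0.1 U/mL) was equilibrated 10 min with test compound at 0 to 1.0 µM. Emission was scanned from 300–450 nm with excitation at 280 nm in a 1.0 cm quartz cell, and enzyme-free compound background was subtracted. Spectra covered 20–60 °C. KA came from F0/(F0–F) versus total drug concentration at 20 °C and 60 °C, with binding-site number at 20 °C.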

[3] = system: Saccharomyces cerevisiae α-glucosidase; test: α-Glucosidase inhibition assay; assay type: biochemical; conditions: IC50 compared with acarbose

Compound	inhibition mode [1]	KA (binding constant) ([2]; 20 °C)	KA (binding constant) ([2]; 60 °C)	times more potent than acarbose [3]
COc1ccccc1NC(=O)Cn1cc(CSc2nc3ccccc3c3nc4ccccc4n23)nn1 [27e, 2-(4-((benzo[4,5]imidazo[1,2-c]quinazolin-6-ylthio)methyl)-1H-1,2,3-triazol-1-yl)-N-(2-methoxyphenyl)acetamide]	competitive inhibition	6.8 × 10 ^4 L mol^–1 s^–1	5.0 × 10 ^4 L mol^–1 s^–1	
COc1ccccc1NC(=O)Cn1cc(CSc2nc3ccccc3c3nc(-c4ccccc4)c(-c4ccccc4)n23)nn1 [19e, 2-(4-(((2,3-diphenylimidazo[1,2-c]quinazolin-5-yl)thio)methyl)-1H-1,2,3-triazol-1-yl)-N-(2-methoxyphenyl)acetamide]	competitive inhibition	4.8 × 10 ^4 L mol^–1 s^–1	2.7 × 10 ^4 L mol^–1 s^–1	15 times
